In brackets after ≈: the same amount, converted by molar mass. Some results are limits rather than exact numbers.

The values below come from ChEMBL document CHEMBL4265984, “Improved potency and reduced toxicity of the antifungal peptoid AEC5 through submonomer modification” (Bioorg Med Chem Lett, 2018).

A short description of data set [1]: Selectivity index, ratio of TD50 for human HepG2 cells to MIC>90 for Cryptococcus neoformans H99S serotype A. The class given is toxicity. The conditions noted are these: read-out: Selectivity Index.
For data set [2], the system named is Cryptococcus neoformans. The data set is described as follows: Antifungal activity against Cryptococcus neoformans H99S serotype A after 72 hrs by presto blue dye based CLSI method. The data set is classed as functional, Cryptococcus neoformans var. grubii H99S.
A short description of data set [3]: Cytotoxicity against human HepG2 cells after 72 hrs by MTT assay. The data set is classed as cell-based. The conditions noted are these: read-out: TD50. (In general: Formazan colour is commonly taken as a measure of viable cells.)
The nature of data set [4]: Hemolytic activity in human RBC at 100 ug/ml after 1 hr relative to control. The conditions noted are these: red blood cells (erythrocytes), read-out: Activity. The class given is ADME, cell-based, Erythrocyte.
Data set [5] in a line: Selectivity index, ratio of TD50 for mouse NIH/3T3 cells to MIC>90 for Cryptococcus neoformans H99S serotype A. The conditions noted are these: read-out: Selectivity Index. The data set is classed as toxicity.
Data set [6] deals with Erythrocyte. The data set is described as follows: Hemolytic activity in human RBC after 1 hr. The data set is classed as ADME, cell-based. The gist of the method:
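Hemolysis of human red blood cells is reported as HC10, the concentration giving 10% hemolysis, in µg/mL.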

Data set [7] is described as follows: Cytotoxicity against mouse NIH/3T3 cells after 72 hrs by MTT assay. The data set is classed as cell-based, NIH3T3. The conditions noted are these: read-out: TD50.
Data set [8] in a line: Selectivity index, ratio of HC10 for human RBC to MIC>90 for Cryptococcus neoformans H99S serotype A. The data set is classed as toxicity. The conditions noted are these: red blood cells, read-out: Selectivity Index.

Usually MIC90 stands for an inhibitory concentration at the 90% level, which refers to growth in some studies and to a panel of isolates in others. For `CCCCCCCCCCCCCNCC(=O)N(CCCCN)CC(=O)N(CC(N)=O)CC1CCCO1` (centres undefined), the selectivity ratio in data set [1] came out at 14. The MIC90 in data set [2] was found to be 12.5 µg/mL (≈ 23.8 µM). The CC50 at 72 h in data set [3] came to 170 µg/mL (≈ 324 µM).

In data set [2], `CC(C)=CCC/C(C)=C/CC/C(C)=C/CNCC(=O)N(CCCCN)CC(=O)N(CCCn1ccnc1)CC(N)=O` showed an MIC90 of 100 µg/mL (≈ 175 µM).

As for `CCCCCCCCCCCCCNCC(=O)N(CCCCN)CC(=O)N(CC(N)=O)Cc1cccs1`, the selectivity ratio is 25 in data set [1], 21 in data set [5] and 12 in data set [8]. In addition, in data set [4], the hemolysis at 1 h, 100 ug/ml was 48.6%. This molecule returned an MIC90 in data set [2] of 3.13 µg/mL (≈ 5.82 µM). The CC50 at 72 h in data set [3] was 79.3 µg/mL (≈ 147 µM); in data set [7], 65.9 µg/mL (≈ 123 µM). Also, the HC10 in data set [6] amounted to 37.2 µg/mL.

As to `CCCCCCCCCCCCCNCC(=O)N(CCCCN)CC(=O)N(CCc1c[nH]c2ccccc12)CC(N)=O`, in data set [1], the selectivity ratio came to 14. The same molecule yielded an MIC90 in data set [2] of 3.13 µg/mL (≈ 5.35 µM). Moreover, the CC50 at 72 h in data set [3] is 42.7 µg/mL (≈ 73 µM).

`CCCCCCCCCCCCCNCC(=O)N(CCCNC(=N)N)CC(=O)N(CC(N)=O)Cc1cccs1`: the selectivity ratio in data set [1] was determined as 3. The molecule also returned an MIC90 in data set [2] of 12.5 µg/mL (≈ 22.1 µM). The CC50 at 72 h in data set [3] stood at 40.8 µg/mL (≈ 72.1 µM).

`CCCCCCCCCCCCCNCC(=O)N(CCCCN)CC(=O)N(CC(N)=O)Cc1ccco1`: the figures for the selectivity ratio in data set [1], in data set [5] and in data set [8] were 9, 8 and 9, respectively. For the same molecule, in data set [4], the hemolysis at 1 h, 100 ug/ml came out at 30.4%. This molecule also displayed an MIC90 in data set [2] of 6.3 µg/mL (≈ 12.1 µM). The CC50 at 72 h in data set [3] amounted to 56.2 µg/mL (≈ 108 µM); in data set [7], 48.6 µg/mL (≈ 93.1 µM). The molecule further yielded an HC10 in data set [6] of 56.6 µg/mL.

As to `CCCCCCCCCCCCCNCC(=O)N(CCCCN)CC(=O)N(C)CC(N)=O`, in data set [1], the selectivity ratio amounted to 1. Besides, in data set [2], the MIC90 is 50 µg/mL (≈ 110 µM). The CC50 at 72 h in data set [3] worked out at 54.3 µg/mL (≈ 119 µM).

For `CCCCCCCCCCCCCNCC(=O)N(CCCCN)CC(=O)N(CC(N)=O)Cc1ccccc1`, the selectivity ratio in data set [1] turned out to be 17. The molecule further returned an MIC90 in data set [2] of 3.13 µg/mL (≈ 5.89 µM). Also, the CC50 at 72 h in data set [3] was 52.2 µg/mL (≈ 98.2 µM).

`CCCCCCCCCCCCCNCC(=O)N(CCCCO)CC(=O)N(CC(N)=O)Cc1cccs1`: the selectivity ratio in data set [1] is 3. Also, in data set [2], the MIC90 stood at 12.5 µg/mL (≈ 23.2 µM). The CC50 at 72 h in data set [3] was determined as 31 µg/mL (≈ 57.5 µM).

`CCCCCCCCCCCCCCCCNCC(=O)N(CCCCN)CC(=O)N(CC(N)=O)Cc1ccco1`: the selectivity ratio in data set [1] amounted to 13. In data set [2], this molecule yielded an MIC90 of 3.13 µg/mL (≈ 5.55 µM). The CC50 at 72 h in data set [3] turned out to be 40.4 µg/mL (≈ 71.7 µM).

Take `CCCCCCCCCCCCCNCC(=O)N(CCCC[N+](C)(C)C)CC(=O)N(CC(N)=O)Cc1cccs1`: the hemolysis at 1 h, 100 ug/ml in data set [4] stood at 46%. This molecule also gave an MIC90 in data set [2] of 3.13 µg/mL. For the same molecule, the CC50 at 72 h in data set [3] came to 91.2 µg/mL; in data set [7], 115 µg/mL. Also, the HC10 in data set [6] came out at 42.6 µg/mL.

In turn, `CC(C)=CCC/C(C)=C/CC/C(C)=C/CNCC(=O)N(CCCCN)CC(=O)N(CC(N)=O)Cc1cccs1` came in with an MIC90 in data set [2] of 400 µg/mL (≈ 715 µM).

Turning to `CCCCCCCCNCC(=O)N(CCCCN)CC(=O)N(CC(N)=O)Cc1ccco1`, the MIC90 in data set [2] is more than 800 µg/mL.

Turning to `CC(C)=CCC/C(C)=C/CC/C(C)=C/CNCC(=O)N(CCCCN)CC(=O)N(CCc1c[nH]c2ccccc12)CC(N)=O`, in data set [2], the MIC90 was 100 µg/mL (≈ 165 µM).

In data set [2], `CC(C)=CCC/C(C)=C/CNCC(=O)N(CCCCN)CC(=O)N(CC(N)=O)Cc1ccco1` yielded an MIC90 of 400 µg/mL (≈ 841 µM).

In the case of `CCCCCCCCCCCCCNCC(=O)N(CCCN)CC(=O)N(CC(N)=O)Cc1cccs1`, in data set [1], the selectivity ratio amounted to 15. For the same molecule, the MIC90 in data set [2] was determined as 3.13 µg/mL (≈ 5.98 µM). The CC50 at 72 h in data set [3] worked out at 47.3 µg/mL (≈ 90.3 µM).

As for `CCCCCCCCCCCCCNCC(=O)N(C)CC(=O)N(CC(N)=O)Cc1ccco1`, in data set [1], the selectivity ratio amounted to 2. This molecule also came in with an MIC90 in data set [2] of 12.5 µg/mL (≈ 26.9 µM). Also, the CC50 at 72 h in data set [3] came out at 21.1 µg/mL (≈ 45.4 µM).

Consider `CCCCCCCCCCCCCNCC(=O)N(CCCCCCN)CC(=O)N(CC(N)=O)Cc1cccs1`, for which the selectivity ratio in data set [1] was 18. Further, in data set [2], the MIC90 turned out to be 3.13 µg/mL (≈ 5.53 µM). The CC50 at 72 h in data set [3] was 56.2 µg/mL (≈ 99.3 µM).

Take `CC(C)=CCC/C(C)=C/CC/C(C)=C/CNCC(=O)N(CCCCN)CC(=O)N(CC(N)=O)Cc1ccco1`: in data set [1], the selectivity ratio was 8. In data set [2], this molecule gave an MIC90 of 100 µg/mL (≈ 184 µM). The CC50 at 72 h in data set [3] was 800 µg/mL (≈ 1470 µM).

In the case of `CCCCCCCCCCNCC(=O)N(CCCCN)CC(=O)N(CC(N)=O)Cc1ccco1`, the MIC90 in data set [2] is 400 µg/mL (≈ 834 µM).

As to `CCCCCCCCCCCCCNCC(=O)N(CCCCN)CC(=O)N(CCCn1ccnc1)CC(N)=O`, the selectivity ratio in data set [1] came to 5. This molecule also displayed an MIC90 in data set [2] of 50 µg/mL (≈ 90.9 µM). Further, in data set [3], the CC50 at 72 h is 228 µg/mL (≈ 415 µM).

In data set [2], `CNCC(=O)N(CCCCN)CC(=O)N(CC(N)=O)Cc1ccco1` displayed an MIC90 of more than 400 µg/mL. Moreover, the CC50 at 72 h in data set [3] was more than 800 µg/mL.

Take `CCCCCCCCCCCCCNCC(=O)N(CCCCN)CC(=O)N(CC(N)=O)Cc1ccncc1`: in data set [1], the selectivity ratio was determined as 4. Further, the MIC90 in data set [2] stood at 25 µg/mL (≈ 46.9 µM). The CC50 at 72 h in data set [3] was 104 µg/mL (≈ 195 µM).

In the case of `CCCCCCCCCCCCCNCC(=O)N(CCN)CC(=O)N(CC(N)=O)Cc1cccs1`, in data set [1], the selectivity ratio came to 6. Moreover, the MIC90 in data set [2] came to 6.25 µg/mL (≈ 12.3 µM). In data set [3], the CC50 at 72 h was 40.5 µg/mL (≈ 79.4 µM).

For the molecule `CCCCCCCCCCCCCNCC(=O)N(CCCCN)CC(=O)N(CC(N)=O)Cc1ncc[nH]1`, the selectivity ratio in data set [1] stood at 6. This molecule also returned an MIC90 in data set [2] of 25 µg/mL (≈ 47.9 µM). Further, in data set [3], the CC50 at 72 h was found to be 147 µg/mL (≈ 282 µM).
